# Laboratory results: ChEMBL document CHEMBL1155080, “Alpha2-adrenoreceptors profile modulation. 4. From antagonist to agonist behavior” (J Med Chem, 2008)
# Active and inactive are the calls of the source. The calls are words filed in the database; no cut-off is given here.
# Columns and labels:
# [1] = target: T1, Alpha-2C adrenergic receptor (Homo sapiens) (UniProt P18825); assay: Antagonist activity at human recombinant adrenergic Alpha-2C receptor expressed in CHO cells; assay type: functional, cell-based
# T1 sequence (whole entry): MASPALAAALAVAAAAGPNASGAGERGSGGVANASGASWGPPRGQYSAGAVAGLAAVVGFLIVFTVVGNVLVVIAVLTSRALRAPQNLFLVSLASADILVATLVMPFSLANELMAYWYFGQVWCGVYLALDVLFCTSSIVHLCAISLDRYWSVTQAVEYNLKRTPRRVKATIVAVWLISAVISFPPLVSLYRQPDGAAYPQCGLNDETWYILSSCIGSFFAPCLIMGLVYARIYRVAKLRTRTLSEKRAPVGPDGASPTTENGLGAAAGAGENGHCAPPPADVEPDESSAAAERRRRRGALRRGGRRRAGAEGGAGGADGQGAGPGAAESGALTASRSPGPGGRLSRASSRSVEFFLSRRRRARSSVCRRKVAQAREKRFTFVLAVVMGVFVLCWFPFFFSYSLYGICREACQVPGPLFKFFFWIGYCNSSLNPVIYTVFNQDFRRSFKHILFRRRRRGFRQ
# Summary of the method: (§1)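 Clonidine-curve shift measured by Cytosensor microphysiometry of extracellular acidification in CHO cells stably expressing the individual human α2 subtype. Cells were seeded at 3 × 10⁵ cells/cup for 24 h at 37 °C/5% CO₂ and perfused with bicarbonate-free DMEM at 100 µL/min. A control clonidine concentration-response curve was run, then antagonist was applied ≥30 min before a repeat curve. Kb = M/(EC50 ratio − 1), reported as pKb; 3–6 experiments.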
# [2] = target: T2, Alpha-2B adrenergic receptor (Homo sapiens) (UniProt P18089); assay: Antagonist activity at human recombinant adrenergic alpha2B receptor expressed in CHO cells; assay type: functional, cell-based; summary of the method: as §1
# T2 sequence (whole entry): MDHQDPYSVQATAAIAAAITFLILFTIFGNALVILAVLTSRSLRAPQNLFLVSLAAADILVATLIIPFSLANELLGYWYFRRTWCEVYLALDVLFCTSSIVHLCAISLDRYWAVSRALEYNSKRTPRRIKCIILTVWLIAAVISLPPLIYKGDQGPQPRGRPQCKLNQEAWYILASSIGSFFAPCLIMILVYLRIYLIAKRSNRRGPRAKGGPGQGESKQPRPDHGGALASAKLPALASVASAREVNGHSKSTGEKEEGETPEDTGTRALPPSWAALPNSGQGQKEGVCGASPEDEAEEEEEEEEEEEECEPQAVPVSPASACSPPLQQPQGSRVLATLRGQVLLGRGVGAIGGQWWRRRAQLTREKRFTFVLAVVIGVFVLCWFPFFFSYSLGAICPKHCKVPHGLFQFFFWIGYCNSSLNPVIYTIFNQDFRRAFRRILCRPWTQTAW
# [3] = target: T3, Alpha-2A adrenergic receptor (Homo sapiens) (UniProt P08913); assay: Antagonist activity at human recombinant adrenergic alpha2A receptor expressed in CHO cells; assay type: functional, cell-based; summary of the method: as §1
# T3 sequence (whole entry): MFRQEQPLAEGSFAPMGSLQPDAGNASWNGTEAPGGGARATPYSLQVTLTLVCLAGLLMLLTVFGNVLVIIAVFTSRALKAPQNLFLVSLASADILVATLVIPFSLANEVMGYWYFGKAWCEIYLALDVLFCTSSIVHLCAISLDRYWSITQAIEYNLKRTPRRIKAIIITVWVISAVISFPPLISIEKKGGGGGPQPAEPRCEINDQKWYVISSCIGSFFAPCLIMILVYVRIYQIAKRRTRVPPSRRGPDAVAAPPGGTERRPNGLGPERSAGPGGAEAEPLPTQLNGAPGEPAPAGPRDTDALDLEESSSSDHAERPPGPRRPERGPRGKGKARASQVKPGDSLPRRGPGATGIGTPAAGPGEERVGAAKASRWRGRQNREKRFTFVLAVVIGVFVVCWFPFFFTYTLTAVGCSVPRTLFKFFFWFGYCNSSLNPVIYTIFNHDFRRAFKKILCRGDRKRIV
# [4] = target: T2, Alpha-2B adrenergic receptor (Homo sapiens); assay: (§2) Agonist activity at human recombinant adrenergic alpha2B receptor expressed in CHO cells; assay type: functional, cell-based
# Summary of the method: (§3)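 Cytosensor microphysiometry. Stable CHO cells were seeded at 3 × 10⁵ cells/cup, grown 24 h at 37 °C/5% CO₂, then perfused with bicarbonate-free DMEM at 100 µL/min. Over 90 s pump cycles, pH was read for 20 s. Response is the peak acidification rate minus the mean of three pre-agonist readings. pEC50 is the concentration giving 50% of maximum; mean ± SEM, 3-6 experiments.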
# [5] = target: T4, Alpha-2C adrenergic receptor (Homo sapiens, UniProt P18825); assay: Displacement of [3H]RS79948-197 from human recombinant adrenergic Alpha-2C receptor expressed in CHO cells; assay type: cell-based
# T4 sequence (P18825 whole entry): T1 sequence (whole entry)
# Summary of the method: (§4)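 Competition binding on membranes from CHO cells stably expressing each human α2 subtype (1-3 pmol/mg receptor). Assay in 50 mM potassium phosphate, pH 7.4, with 5-10 µg protein. Eight competitor dilutions, 30 min at room temperature, then vacuum filtration and scintillation counting. IC50 by one-site nonlinear regression, converted with Cheng-Prusoff; mean ± SEM, 3-6 experiments.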
# [6] = target: T3, Alpha-2A adrenergic receptor (Homo sapiens); assay: (§5) Agonist activity at human recombinant adrenergic alpha2A receptor expressed in CHO cells assessed as stimulation of extracellular acidification; assay type: functional, cell-based
# [7] = target: T5, Alpha-2B adrenergic receptor (Homo sapiens, UniProt P18089); assay: Displacement of [3H]RS79948-197 from human recombinant adrenergic alpha2B receptor expressed in CHO cells; assay type: cell-based; summary of the method: as §4
# T5 sequence (P18089 whole entry): T2 sequence (whole entry)
# [8] = target: T1, Alpha-2C adrenergic receptor (Homo sapiens); assay: (§6) Agonist activity at human recombinant adrenergic Alpha-2C receptor expressed in CHO cells assessed as stimulation of extracellular acidification; assay type: functional, cell-based; summary of the method: as §3
# [9] = target: T6, Alpha-2A adrenergic receptor (Homo sapiens, UniProt P08913); assay: Displacement of [3H]RS79948-197 from human recombinant adrenergic alpha2A receptor expressed in CHO cells; assay type: cell-based; summary of the method: as §4
# T6 sequence (P08913 whole entry): T3 sequence (whole entry)
# [10] = target: T5, Alpha-2B adrenergic receptor; assay: as §2; assay type: functional, cell-based; summary of the method: as §3
# [11] = target: T6, Alpha-2A adrenergic receptor; assay: as §5; assay type: functional, cell-based
# [12] = target: T2, Alpha-2B adrenergic receptor (Homo sapiens); assay: Intrinsic activity at human recombinant adrenergic alpha2B receptor expressed in CHO cells relative to (-)-noradrenaline; assay type: cell-based
# Summary of the method: (§7)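 Acidification rate was measured by Cytosensor microphysiometry in stably transfected CHO cells (3 × 10⁵ cells/cup, bicarbonate-free DMEM perfusion). Each response is the peak rate change minus the pre-agonist baseline. Emax from concentration-response curves is expressed as a fraction of the (-)-noradrenaline maximum, taken as 1; mean ± SEM, 3-6 experiments.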
# [13] = target: T3, Alpha-2A adrenergic receptor (Homo sapiens); assay: Intrinsic activity at human recombinant adrenergic alpha2A receptor expressed in CHO cells assessed as stimulation of extracellular acidification relative to (-)-noradrenaline; assay type: cell-based
# Summary of the method: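 Microphysiometry (Cytosensor) of extracellular acidification rate in CHO cells stably expressing human α2A. Cells were seeded at 3 × 10⁵ cells/cup and cultured 24 h at 37 °C, then perfused with bicarbonate-free DMEM at 100 µL/min, with agonist diluted into running medium. Response was taken as the maximum after agonist minus the mean of three pre-agonist readings. Emax is expressed as a fraction of (−)-noradrenaline (=1); 3–6 experiments.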
# [14] = target: T4, Alpha-2C adrenergic receptor; assay: as §6; assay type: functional, cell-based; summary of the method: as §3
# [15] = target: T1, Alpha-2C adrenergic receptor (Homo sapiens); assay: Intrinsic activity at human recombinant adrenergic Alpha-2C receptor expressed in CHO cells assessed as stimulation of extracellular acidification relative to (-)-noradrenaline; assay type: cell-based; summary of the method: as §7
# Rattus norvegicus = species on record: Rattus norvegicus; assay: Intrinsic activity at adrenergic alpha2 receptor in rat vas deferens relative to clonidine; assay type: tissue-based
# [16] = Agonist activity at adrenergic alpha2 receptor in rat vas deferens; assay type: functional, tissue-based
Activity [4],Ki [5],Activity [6],Ki [7],Activity [8],Ki [9],EC50 [10],Intrinsic activity [12],EC50 [14],Intrinsic activity [15],SMILES,pKb [1],pKb [2],pKb [3],EC50 [11],Intrinsic activity [13],Intrinsic activity (Rattus norvegicus),EC50 [16]
,,,,,,,,,,c1ccc2c(c1)OCC(C1=NCCN1)O2 (stereo unspecified),7.92,7.16,7.73,,,,
inactive,245 nM,inactive,1070 nM,inactive,126 nM,,,,,COC1(C2=NCCN2)COc2cccc(-c3ccccc3)c2O1 (stereo unspecified),,,,,,,
,912 nM,,708 nM,,288 nM,3980 nM,0.5,126 nM,0.85,CC(Oc1ccccc1/C=N/O)C1=NCCN1 (stereo unspecified),,,,501 nM,0.8,,
,692 nM,inactive,479 nM,,240 nM,22400 nM,0.45,3160 nM,0.4,c1ccc(-c2cccc3c2OC(C2=NCCN2)CO3)cc1 (stereo unspecified),,,,,,,
,832 nM,inactive,1070 nM,,724 nM,12600 nM,0.7,794 nM,0.75,c1ccc(-c2cccc3c2OCC(C2=NCCN2)O3)cc1 (stereo unspecified),,,,,,,
inactive,3090 nM,inactive,1200 nM,,661 nM,,,501 nM,0.55,CO/N=C/c1ccccc1OC(C)C1=NCCN1 (stereo unspecified),,,,,,,
inactive,1260 nM,inactive,1000 nM,inactive,398 nM,,,,,c1ccc(-c2ccc3c(c2)OC(C2=NCCN2)CO3)cc1 (stereo unspecified),,,,,,,
inactive,,inactive,,inactive,,,,,,COC(C)(Oc1ccccc1-c1ccccc1)C1=NCCN1 (stereo unspecified),,,,,,,
,,inactive,,inactive,257 nM,15800 nM,0.5,,,COC1(C2=NCCN2)COc2c(cccc2-c2ccccc2)O1 (stereo unspecified),,,,,,,
,676 nM,inactive,871 nM,,214 nM,31600 nM,0.8,3550 nM,0.5,CC(Oc1ccccc1/C=N/OCc1ccccc1)C1=NCCN1 (stereo unspecified),,,,,,,
inactive,339 nM,inactive,447 nM,,417 nM,,,1000 nM,0.45,CCO/N=C/c1ccccc1OC(C)C1=NCCN1 (stereo unspecified),,,,,,,
inactive,204 nM,,955 nM,,240 nM,,,776 nM,0.7,c1ccc(-c2ccccc2OC(C2=NCCN2)c2ccccc2)cc1 (stereo unspecified),,,,1000 nM,0.45,,
inactive,1580 nM,inactive,1660 nM,inactive,282 nM,,,,,c1ccc(-c2ccc3c(c2)OCC(C2=NCCN2)O3)cc1 (stereo unspecified),,,,,,,

SMILES,Activity [4],Ki [5],Activity [6],Ki [7],Activity [8],Ki [9],EC50 [10],Intrinsic activity [12],EC50 [14],Intrinsic activity [15],pKb [1],pKb [2],pKb [3],EC50 [11],Intrinsic activity [13],Intrinsic activity (Rattus norvegicus),EC50 [16]
C=CCc1ccccc1OC(C)C1=NCCN1 (stereo unspecified) [ALLYPHENYLINE],inactive,85.1 nM,inactive,339 nM,,,,,50.1 nM,0.9,,,7.4,,,,
CC(Oc1ccccc1)C1=NCCN1 (stereo unspecified),,263 nM,,166 nM,,26.9 nM,,,,,6.85,6.2,7.01,,,,
CC(Oc1ccccc1C1CCCC1)C1=NCCN1 (stereo unspecified),,26.9 nM,,191 nM,,50.1 nM,501 nM,0.7,10 nM,0.75,,,,63.1 nM,0.65,,
CC(Oc1ccccc1C1CCCCC1)C1=NCCN1 (stereo unspecified),,77.6 nM,,191 nM,,74.1 nM,200 nM,0.7,20.9 nM,0.8,,,,79.4 nM,0.6,,
c1ccc(OC(C2=NCCN2)c2ccccc2)cc1 (stereo unspecified),,64.6 nM,,47.9 nM,,93.3 nM,,,,,6.9,6.04,6.1,,,,
CC(Oc1ccccc1-c1ccccc1)C1=NCCN1 (stereo unspecified) [BIPHENYLINE],,,,,,,,0.5,,0.8,,,,,0.7,1,3.02 nM
